Assay results: ChEMBL document CHEMBL1133662, “Novel 3-aminomethyl- and 4-aminopiperidine analogues of 1-[2-(diphenylmethoxy)ethyl]-4-(3-phenylpropyl)piperazines: synthesis and evaluation as dopamine transporter ligands” (J Med Chem, 2000)

How the values were obtained:
[1] = molecular target: T1, Sodium-dependent serotonin transporter (Homo sapiens, UniProt P31645); assay: Inhibition of [3H]5-HT reuptake in HEK293 cells expressing human serotonin transporter; type: cell-based
Summary of the method: (§1)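 Confluent HEK 293 cells expressing human SERT or DAT were scraped into PBS and used as a suspension in Krebs HEPES at 25 °C. Drug (six concentrations, triplicate) was preincubated with cells 10 min. [3H]5-HT or [3H]DA (0.020 µM final) was added for 10 min, then uptake was stopped by filtration onto polyethyleneimine-soaked GF/C filters. IC50 from three independent experiments.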

[2] = molecular target: T1, Sodium-dependent serotonin transporter; assay: Binding affinity for serotonin transporter using [125I]RTI-55
Summary of the method: (§2)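 Membranes from HEK 293 cells expressing human DAT or SERT, lysed in 2 mM HEPES/1 mM EDTA, pelleted at 30000g and resuspended in 0.32 M sucrose (about 15 µg protein per assay). Incubated 90 min at room temperature in the dark, then filtered. Duplicate competition curves; IC50 converted to Ki by Cheng-Prusoff.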

[3] = Discrimination ratio of [3H]-DA reuptake/DAT binding; type: functional
[4] = molecular target: Monoamine transporters; Norepinephrine & dopamine (Homo sapiens) (UniProt Q01959+P23975); assay: Selectivity ratio of NET/DAT; type: protein assay
Sequence of Monoamine transporters; Norepinephrine & dopamine (Homo sapiens) (P23975 whole entry, looked up): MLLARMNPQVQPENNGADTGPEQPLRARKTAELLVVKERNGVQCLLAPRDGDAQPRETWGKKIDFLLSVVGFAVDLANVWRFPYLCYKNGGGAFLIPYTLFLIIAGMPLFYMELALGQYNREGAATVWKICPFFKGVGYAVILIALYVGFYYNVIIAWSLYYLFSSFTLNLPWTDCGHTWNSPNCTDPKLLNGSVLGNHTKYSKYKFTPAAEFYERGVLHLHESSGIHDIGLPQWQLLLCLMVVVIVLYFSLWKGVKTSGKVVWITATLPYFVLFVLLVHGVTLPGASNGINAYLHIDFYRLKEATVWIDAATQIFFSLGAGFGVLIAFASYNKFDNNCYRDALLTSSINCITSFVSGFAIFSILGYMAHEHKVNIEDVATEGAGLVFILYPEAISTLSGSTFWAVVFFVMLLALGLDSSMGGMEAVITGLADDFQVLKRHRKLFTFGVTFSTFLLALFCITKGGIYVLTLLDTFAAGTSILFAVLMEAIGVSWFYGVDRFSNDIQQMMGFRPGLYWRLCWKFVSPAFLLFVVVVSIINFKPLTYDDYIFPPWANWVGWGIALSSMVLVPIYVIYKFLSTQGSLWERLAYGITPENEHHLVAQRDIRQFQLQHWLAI
Sequence of Monoamine transporters; Norepinephrine & dopamine (Homo sapiens) (Q01959 whole entry, looked up): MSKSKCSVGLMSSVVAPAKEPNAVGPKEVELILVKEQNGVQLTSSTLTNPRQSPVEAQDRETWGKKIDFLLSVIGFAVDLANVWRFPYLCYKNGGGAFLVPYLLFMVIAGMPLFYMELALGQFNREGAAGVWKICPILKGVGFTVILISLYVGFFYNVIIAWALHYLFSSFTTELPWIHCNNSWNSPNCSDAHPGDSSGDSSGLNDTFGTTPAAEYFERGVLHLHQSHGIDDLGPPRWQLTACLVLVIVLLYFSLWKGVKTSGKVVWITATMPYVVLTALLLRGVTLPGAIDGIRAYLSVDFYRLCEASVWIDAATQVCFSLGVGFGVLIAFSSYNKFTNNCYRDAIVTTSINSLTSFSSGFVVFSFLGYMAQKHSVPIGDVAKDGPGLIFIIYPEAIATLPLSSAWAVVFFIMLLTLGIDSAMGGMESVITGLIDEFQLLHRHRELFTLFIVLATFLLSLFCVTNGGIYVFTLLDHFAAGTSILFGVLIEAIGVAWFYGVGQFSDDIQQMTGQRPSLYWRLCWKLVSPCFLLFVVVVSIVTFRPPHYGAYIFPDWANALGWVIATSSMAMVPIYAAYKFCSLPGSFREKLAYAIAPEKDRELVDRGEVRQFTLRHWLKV

[5] = molecular target: T2, Sodium-dependent noradrenaline transporter (Homo sapiens, UniProt P23975); assay: Inhibition of [3H]NE reuptake by human norepinephrine transporter expressed in HEK293 cells; type: cell-based
T2 sequence (P23975 whole entry): as the sequence (P23975 whole entry, looked up) above

[6] = molecular target: Monoamine transporters; serotonin & dopamine (Homo sapiens) (UniProt P31645+Q01959); assay: Selectivity ratio of SERT/DAT; type: protein assay
Sequence of Monoamine transporters; serotonin & dopamine (Homo sapiens) (P31645 whole entry, looked up): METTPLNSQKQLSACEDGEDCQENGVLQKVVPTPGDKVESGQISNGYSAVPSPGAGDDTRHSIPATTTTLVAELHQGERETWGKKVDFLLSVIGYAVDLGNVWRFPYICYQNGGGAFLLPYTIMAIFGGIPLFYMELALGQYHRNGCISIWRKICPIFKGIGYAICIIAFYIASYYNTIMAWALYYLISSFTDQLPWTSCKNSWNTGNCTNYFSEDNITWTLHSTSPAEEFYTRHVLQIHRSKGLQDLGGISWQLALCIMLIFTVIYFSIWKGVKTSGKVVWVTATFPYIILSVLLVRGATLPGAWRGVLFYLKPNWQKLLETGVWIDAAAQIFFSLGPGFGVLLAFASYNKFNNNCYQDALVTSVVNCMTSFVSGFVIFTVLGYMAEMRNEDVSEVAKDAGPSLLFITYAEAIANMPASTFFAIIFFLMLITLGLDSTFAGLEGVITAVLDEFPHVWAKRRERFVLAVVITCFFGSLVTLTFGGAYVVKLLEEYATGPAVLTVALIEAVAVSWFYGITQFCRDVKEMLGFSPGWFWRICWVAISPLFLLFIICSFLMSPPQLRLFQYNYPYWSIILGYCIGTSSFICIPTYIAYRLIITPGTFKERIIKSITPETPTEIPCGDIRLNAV
Sequence of Monoamine transporters; serotonin & dopamine (Homo sapiens) (Q01959 whole entry, looked up): as the sequence (Q01959 whole entry, looked up) above

[7] = molecular target: T2, Sodium-dependent noradrenaline transporter; assay: Binding affinity at the norepinephrine transporter was measured using [125I]RTI-55 as a radioligand
[8] = molecular target: T3, Sodium-dependent dopamine transporter (Homo sapiens, UniProt Q01959); assay: Inhibition of [3H]dopamine reuptake in HEK293 cells expressing human dopamine transporter; type: cell-based; summary of the method: as §1
T3 sequence (Q01959 whole entry): as the sequence (Q01959 whole entry, looked up) above

[9] = Discrimination ratio of [3H]5-HT reuptake/SERT binding; type: functional
[10] = molecular target: T3, Sodium-dependent dopamine transporter; assay: Inhibition of [125I]RTI-55 binding to dopamine transporter; summary of the method: as §2

T1 sequence (P31645 whole entry): as the sequence (P31645 whole entry, looked up) above

Row | SMILES | IC50 [1] | Ki [2] | Discrimination ratio [3] | Selectivity ratio [4] | IC50 [5] | Selectivity ratio [6] | Ki [7] | IC50 [8] | Discrimination ratio [9] | Ki [10]
1 | Fc1ccc(CCNC2CCN(CCOC(c3ccccc3)c3ccccc3)CC2)cc1 | 470 nM | 220 nM | 2.9 | 0.7 | 170 nM | 2 | 79 nM | 320 nM | 2.1 | 110 nM
2 | CN(CCOC(c1ccccc1)c1ccccc1)C1CCN(CCCc2ccccc2)CC1 | 1910 nM | 1400 nM | 11.1 | 1 | 200 nM | 47.3 | 29 nM | 330 nM | 0.9 | 30 nM
3 | Fc1ccc(CCN2CCCC(CNCCOC(c3ccccc3)c3ccccc3)C2)cc1 (configuration not stated) | 1130 nM | 350 nM | 4.8 | 1.5 | 200 nM | 3.3 | 150 nM | 500 nM | 3.3 | 100 nM
4 | c1ccc(CN2CCC(NCCOC(c3ccccc3)c3ccccc3)CC2)cc1 | 1860 nM | 2160 nM | 3.2 | 2.1 | 87 nM | 26 | 180 nM | 270 nM | 0.9 | 83 nM
5 | c1ccc(CCCNC2CCN(CCOC(c3ccccc3)c3ccccc3)CC2)cc1 | 390 nM | 55 nM | 2.5 | 0.8 | 230 nM | 0.4 | 120 nM | 390 nM | 7.1 | 160 nM
6 | c1ccc(CCCN2CCCC(CNCCOC(c3ccccc3)c3ccccc3)C2)cc1 (configuration not stated) | 820 nM | 210 nM | 8.1 | 1.3 | 97 nM | 11.9 | 23 nM | 150 nM | 3.8 | 18 nM
7 | Fc1ccc(CCNCC2CCCN(CCOC(c3ccccc3)c3ccccc3)C2)cc1 (configuration not stated) | 1830 nM | 890 nM | 4.2 | 2.1 | 190 nM | 10.2 | 190 nM | 364 nM | 2.1 | 87 nM
8 | c1ccc(CCCN2CCN(CCOC(c3ccccc3)c3ccccc3)CC2)cc1 | – | – | – | – | 165 nM | – | 630 nM | – | – | –
9 | CN(CCc1ccc(F)cc1)CC1CCCN(CCOC(c2ccccc2)c2ccccc2)C1 (configuration not stated) | 2130 nM | 530 nM | 14 | 1.3 | 350 nM | 5.9 | 110 nM | 1260 nM | 4 | 90 nM
10 | CN(CCCc1ccccc1)C1CCN(CCOC(c2ccccc2)c2ccccc2)CC1 | 310 nM | 87 nM | 0.6 | 0.1 | 180 nM | 0.3 | 42 nM | 210 nM | 3.6 | 340 nM
11 | c1ccc(CCCNCC2CCCN(CCOC(c3ccccc3)c3ccccc3)C2)cc1 (configuration not stated) | 770 nM | 320 nM | 1.5 | 0.6 | 48 nM | 4.5 | 41 nM | 105 nM | 2.5 | 70 nM
